The species entered for data set [1] is Mus musculus. Description: The compound was evaluated for the mouse active Arthus (MAA) reaction activity expressed as inhibitory dose. Type of data set: functional. The following applies: read-out: ID50 (the source's name). The essentials:
(§1)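 CD-1 mice were sensitized ip with a 1:1 Freund's complete adjuvant emulsion containing BSA in saline, 5 weeks before challenge. Compound was suspended in 1% Na CMC in pyrogen-free saline and given as one ip or oral dose 1 h before skin challenge with BSA. Screening doses were 150 mg/kg ip and 300 mg/kg po, with some at 75 or 50 mg/kg ip. Lesions were excised 3.5 h after challenge and weighed against controls.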

Data set [2] relates to Mus musculus. Description: Inhibition of Mouse active Arthus (MAA) reaction activity was determined for peroral dose of 300 mg/kg in mouse; 31-40%. Type of data set: functional. The settings on record: route oral.
In data set [3] the test system is Cavia porcellus. Description: The compound was evaluated for the delayed hypersensitivity skin reaction (DHSR) activity after subcutaneous administration; 11/27.
In data set [4] the test system is Mus musculus. In words: Inhibition of Mouse Active Arthus reaction following 150 mg/Kg i.p.; 41-60% inhibition. Type of data set: functional. The settings on record: Mus musculus, ip.
Data set [5] relates to Mus musculus. In words: The compound was evaluated for the mouse active Arthus (MAA) reaction activity expressed as inhibitory dose after ip administration. The settings on record: read-out: ID50 (the source's name). Type of data set: functional. The essentials:
as §1

The test system of data set [6] is Mus musculus. In words: The compound was evaluated for the mouse active Arthus (MAA) reaction activity expressed as inhibitory dose after oral administration. The settings on record: read-out: ID50 (the source's name). Type of data set: functional. In short, it runs like this:
as §1

The test system of data set [7] is Mus musculus. Description: Mouse active Arthus (MAA) reaction activity was determined for an ip dose of 150 mg/kg in mouse. Type of data set: functional. The following applies: route intraperitoneal.
Data set [8] in a line: Therapeutic ratio was determined for peroral administration. The following applies: po; read-out: TR.
Data set [9] deals with Cavia porcellus. Description: Tested in delayed hypersensitivity skin reaction (DHSR) after subcutaneous administration, activity reported as percent inhibition of erythema/induration of lesion; 18/50. Type of data set: functional.
Data set [10] is described as follows: Therapeutic ratio was determined for intraperitoneal administration. Type of data set: ADME. The following applies: ip; read-out: TR.
A short description of data set [11]: Acute toxicity as LD50 value was determined in mice administered intraperitoneally. Type of data set: organism-based. The following applies: mouse, in vivo, ip.
A short description of data set [12]: Acute toxicity as LD50 value was determined in mice administered orally. Type of data set: organism-based. The settings on record: mouse, in vivo, po.
In data set [13] the test system is Mus musculus. Description: Inhibition of Mouse active Arthus (MAA) reaction activity was determined for peroral dose of 300 mg/kg in mouse; 21-30%. The following applies: route oral. Type of data set: functional.
In data set [14] the test system is Cavia porcellus. Description: Tested in delayed hypersensitivity skin reaction (DHSR) after subcutaneous administration, activity reported as percent inhibition of erythema/induration of lesion; 5/2. Type of data set: functional. In short, it runs like this: (§2)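 Male Hartley guinea pigs were sensitized with Mycobacterium tuberculosis in Freund's incomplete adjuvant, injected into each hind footpad and subcutaneously at the neck. After 3 weeks, 1.2 μg PPD was given intradermally. Compound in sesame oil was given sc, 3 animals per group, 30 min before and 5 h after PPD; screening dose 50 mg/kg.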

Data set [15] relates to Mus musculus. In words: Inhibition of Mouse active Arthus (MAA) reaction activity was determined for an ip dose of 150 mg/kg in mouse; 21-30%. Type of data set: functional. The following applies: route intraperitoneal.
The test system of data set [16] is Cavia porcellus. In words: Tested in delayed hypersensitivity skin reaction (DHSR) after subcutaneous administration, activity reported as percent inhibition of erythema/induration of lesion; 19/23. Type of data set: functional.
The subject of data set [17] is Mus musculus. Description: The compound was evaluated for the mouse active Arthus (MAA) reaction activity for peroral screening dose of 150 mg/kg in mouse. Type of data set: functional. The following applies: route oral.
The test system of data set [18] is Mus musculus. In words: The compound was evaluated for the mouse active Arthus (MAA) reaction activity for an ip screening dose of 75 mg/kg in mouse. Type of data set: functional. The settings on record: route intraperitoneal. In short, it runs like this: as §1
Data set [19] deals with Cavia porcellus. In words: The compound was evaluated for the delayed hypersensitivity skin reaction (DHSR) activity after subcutaneous administration; 1/0.
Data set [20] has as its system Cavia porcellus. In words: The compound was evaluated for the delayed hypersensitivity skin reaction (DHSR) activity after subcutaneous administration; 8/1.
The test system of data set [21] is Mus musculus. Description: Mouse active Arthus (MAA) reaction activity was determined for an ip dose of 150 mg/kg in mouse; 31-40%. Type of data set: functional. The following applies: route intraperitoneal.
The subject of data set [22] is Cavia porcellus. Description: Tested in delayed hypersensitivity skin reaction (DHSR) after subcutaneous administration, activity reported as percent inhibition of erythema/induration of lesion; 4/22. Type of data set: functional. The essentials: as §2
Data set [23] relates to Cavia porcellus. Description: Tested in delayed hypersensitivity skin reaction (DHSR) after subcutaneous administration, activity reported as percent inhibition of erythema/induration of lesion; 7/17. Type of data set: functional. The essentials: as §2
Data set [24] has as its system Cavia porcellus. In words: The compound was evaluated for the delayed hypersensitivity skin reaction (DHSR) activity after subcutaneous administration; 12/21.
Data set [25] relates to Cavia porcellus. In words: Tested in delayed hypersensitivity skin reaction (DHSR) after subcutaneous administration, activity reported as percent inhibition of erythema/induration of lesion; 7/1. Type of data set: functional. In short, it runs like this: as §2
Data set [26] relates to Mus musculus. In words: Inhibition of Mouse active Arthus (MAA) reaction activity was determined for peroral screening dose of 150 mg/kg in mouse; 21-30%. The following applies: route oral. Type of data set: functional.
In data set [27] the test system is Mus musculus. Description: Mouse active Arthus (MAA) reaction was determined value for oral administration.

With `CN1CCN(CCCN2N=C3/C(=C/c4ccc([S+](C)[O-])cc4)CSCC3C2c2ccc([S+](C)[O-])cc2)CC1.O=C(O)/C=C\C(=O)O` (stereo not drawn), in the data set listed under Mus musculus [1], the ED50 is 190 mg/kg. This compound registered an inhibition in vivo at 300 mg/kg in the data set on Mus musculus [2] of 31%. In the data set on Cavia porcellus [3], this compound gave an Activity of 11. The compound also displayed an inhibition in vivo at 150 mg/kg in the data set with Mus musculus [4] of 41%.
With `COc1ccc(/C=C2\CS(=O)(=O)CC3C2=NN(CCCN2CCN(C)CC2)C3c2ccc(OC)cc2)cc1.O=C(O)/C=C\C(=O)O` (stereo not drawn), the values for the ED50 in the data set on Mus musculus [5], with Mus musculus [6] and in the data set filed under Mus musculus [1] were 30 mg/kg, 234 mg/kg and 30 mg/kg, respectively. In the data set with Mus musculus [7], the inhibition in vivo at 150 mg/kg is > 60%. Also, the selectivity ratio is > 5.1 in data set [8] and 9.6 in [10]. The Activity in the data set with Cavia porcellus [9] is recorded as 18. Besides, the median lethal dose (LD50) is 280 mg/kg in data set [11] and > 1200 mg/kg in data set [12]. Also, the inhibition in vivo at 300 mg/kg in the data set on Mus musculus [13] was 21%.
`CC(C)n1nc(-c2cccc(C(F)(F)F)c2)c2c1/C(=C/c1cccc(C(F)(F)F)c1)CS(=O)(=O)C2`: the Activity in the data set on Cavia porcellus [14] is 5. Further, in the data set on Mus musculus [15], 150 mg/kg produced 21% inhibition in vivo.
In turn, `Cc1ccc(/C=C2\CS(=O)(=O)Cc3c(-c4ccc(C)cc4)nn(CC(F)(F)F)c32)cc1` returned an Activity with Cavia porcellus [16] of 19. In addition, the inhibition in vivo at 150 mg/kg with Mus musculus [17] was < 20%. Moreover, in the data set with Mus musculus [18], the inhibition in vivo at 75 mg/kg was > 60%.
The compound `CCCN1N=C2/C(=C/c3ccccc3)CSCC2C1c1ccccc1` (stereo not drawn) came in with an inhibition in vivo at 150 mg/kg with Mus musculus [15] of 21%. In addition, the Activity in the data set on Cavia porcellus [19] stood at 1.
As for `C#CCN1N=C2/C(=C/c3cccc(C(F)(F)F)c3)CS(=O)(=O)CC2C1c1cccc(C(F)(F)F)c1` (stereo not drawn), the Activity in the data set on Cavia porcellus [20] is 8. 150 mg/kg produced 31% inhibition in vivo in the data set on Mus musculus [21].
As to `CC(C)N1N=C2/C(=C/c3cccc(C(F)(F)F)c3)CS(=O)(=O)CC2C1c1cccc(C(F)(F)F)c1` (stereo not drawn), in the data set on Mus musculus [21], at 150 mg/kg the inhibition in vivo was 31%. Also, in the data set on Cavia porcellus [22], the Activity came out at 4.
`CCCN1N=C2/C(=C/c3ccccc3C)CS(=O)(=O)CC2C1c1ccccc1C` (stereo not drawn) came in with an inhibition in vivo at 150 mg/kg with Mus musculus [15] of 21%. The Activity with Cavia porcellus [23] came to 7.
`CCCN1N=C2/C(=C/c3cccc(C(F)(F)F)c3)CSCC2C1c1cccc(C(F)(F)F)c1` (stereo not drawn): the Activity in the data set with Cavia porcellus [24] amounted to 12. For the same compound, the inhibition in vivo at 150 mg/kg with Mus musculus [21] turned out to be 31%.
Take `CCCN1N=C2/C(=C/c3ccc(C(C)(C)C)cc3)CS(=O)(=O)CC2C1c1ccc(C(C)(C)C)cc1` (stereo not drawn): in the data set on Cavia porcellus [25], the Activity was determined as 7. The same compound showed an inhibition in vivo at 150 mg/kg in the data set with Mus musculus [26] of 21%.
On to `CC(C)Cc1ccc(C(C)C(=O)O)cc1` (stereo not drawn) [IBUPROFEN], for which, in data set [8], the selectivity ratio is 3.4. The ID50 with Mus musculus [27] worked out at 494 mg/kg.

Values taken from ChEMBL document CHEMBL1122142, “Synthesis and antiinflammatory activity of hexahydrothiopyrano[4,3-c]pyrazoles and related analogues” (J Med Chem, 1982).
